Reference: ChEMBL document CHEMBL2203146, “Search for anticonvulsant and analgesic active derivatives of dihydrofuran-2(3H)-one” (Bioorg Med Chem, 2012)
Active and inactive are the calls of the source.

Assays:
Mus musculus [1] = assay: Neurotoxicity in albino CF1 mouse assessed as minimal motor impairment at 100 mg/kg, ip after 0.5 hr by rotorod test; assay type: toxicity, organism-based; set-up: dose 100 mg/kg, route intraperitoneal; conditions: in vivo
Procedure, shortened: (§1)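 Rotarod in male CF No. 1 mice after ip dosing (30, 100, 300 mg/kg; saline or 0.5% methylcellulose) at 15–240 min. Knurled plastic rod, 1-inch diameter, 6 rpm. Toxicity means failing to stay on for 1 min on three successive attempts. Recorded as toxic/tested.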

Mus musculus [2] = assay: Anticonvulsant activity in albino CF1 mouse assessed as protection against maximal electroshock-induced seizures at 100 mg/kg, ip after 0.25 hr; assay type: functional, organism-based; set-up: dose 100 mg/kg
Procedure, shortened: (§2)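 Male albino CF No. 1 mice (18–25 g) dosed ip at 30, 100 and 300 mg/kg in saline or 0.5% methylcellulose, tested 15, 30, 60 and 240 min after dosing. Maximal electroshock seizures elicited with 60-cycle alternating current. Scored as animals protected/animals tested, small qualitative groups.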

Mus musculus [3] = assay: Neurotoxicity in albino CF1 mouse assessed as minimal motor impairment at 100 mg/kg, ip after 1 hr by rotorod test; assay type: toxicity, organism-based; set-up: dose 100 mg/kg, route intraperitoneal; conditions: in vivo; procedure, shortened: as §1
Mus musculus [4] = assay: Anticonvulsant activity in albino CF1 mouse assessed as protection against maximal electroshock-induced seizures at 300 mg/kg, ip after 0.5 hr; assay type: functional, organism-based; set-up: dose 300 mg/kg; procedure, shortened: as §2
Mus musculus [5] = assay: Neurotoxicity in albino CF1 mouse assessed as minimal motor impairment at 300 mg/kg, ip after 4 hrs by rotorod test; assay type: toxicity, organism-based; set-up: dose 300 mg/kg, route intraperitoneal; conditions: in vivo; procedure, shortened: as §1
Mus musculus [6] = assay: Anesthetic activity in albino CF1 mouse assessed as latency in response to thermal stimuli administered as 1% solution, sc measured after 15 mins by modified tail immersion test; assay type: functional
Procedure, shortened: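 Male Albino Swiss (CD-1) mice, 6-8 per group, tested at 1% and 2% compound concentration. Tail distal 3 cm immersed in water at 50 ± 0.5 °C 15 min after treatment. Tail-withdrawal latency recorded with a 20 s cutoff. Value is % difference in latency vs vehicle-treated mice. Mean ± SEM, Student's t-test.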

Mus musculus [7] = assay: Neurotoxicity in albino CF1 mouse assessed as minimal motor impairment at 300 mg/kg, ip after 0.5 hr by rotorod test; assay type: toxicity, organism-based; set-up: dose 300 mg/kg, route intraperitoneal; conditions: in vivo; procedure, shortened: as §1
Mus musculus [8] = assay: Anticonvulsant activity in albino CF1 mouse assessed as protection against maximal electroshock-induced seizures at 100 mg/kg, ip after 0.5 hr; assay type: functional, organism-based; set-up: dose 100 mg/kg; procedure, shortened: as §2
Mus musculus [9] = assay: Anticonvulsant activity in albino CF1 mouse assessed as protection against maximal electroshock-induced seizures at 100 mg/kg, ip after 1 hr; assay type: functional, organism-based; set-up: dose 100 mg/kg; procedure, shortened: as §2
Mus musculus [10] = assay: Neurotoxicity in albino CF1 mouse assessed as minimal motor impairment at 100 mg/kg, ip after 0.25 hr by rotorod test; assay type: toxicity, organism-based; set-up: dose 100 mg/kg, route intraperitoneal; conditions: in vivo; procedure, shortened: as §1
Mus musculus [11] = assay: Anesthetic activity in […] assessed as latency in response to thermal stimuli administered as 2% solution, sc measured after 15 mins by modified tail immersion test; assay type: functional, albino CF1
Mus musculus [12] = assay: Analgesic activity in albino CF1 mouse assessed as inhibition of heat-induced paw licking or jumping behaviour administered after 30 mins prior heat challenge by hot plate method; assay type: functional
Mus musculus [13] = assay: Anticonvulsant activity in albino CF1 mouse assessed as protection against subcutaneous metrazol-induced seizures at 30 to 300 mg/kg, ip after 0.5 to 4 hrs; assay type: functional, organism-based
Procedure, shortened: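 CF No. 1 male mice dosed ip at 30, 100 or 300 mg/kg (saline or 0.5% methylcellulose), then given pentetrazole 85 mg/kg sc as 0.5% solution in posterior midline. Watched 30 min. Protection means no threshold seizure (single clonic spasm episode of at least 5 s). Expressed as protected/tested.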

Mus musculus [14] = assay: Anticonvulsant activity in albino CF1 mouse assessed as protection against maximal electroshock-induced seizures at 100 mg/kg, ip after 4 hrs; assay type: functional, organism-based; set-up: dose 100 mg/kg; procedure, shortened: as §2
Mus musculus [15] = assay: Neurotoxicity in albino CF1 mouse assessed as minimal motor impairment at 100 mg/kg, ip after 4 hrs by rotorod test; assay type: toxicity, organism-based; set-up: dose 100 mg/kg, route intraperitoneal; conditions: in vivo; procedure, shortened: as §1
Mus musculus [16] = assay: Anticonvulsant activity in albino CF1 mouse assessed as protection against maximal electroshock-induced seizures at 300 mg/kg, ip after 4 hrs; assay type: functional, organism-based; set-up: dose 300 mg/kg; procedure, shortened: as §2
Mus musculus [17] = assay: […] activity in ip dosed albino CF1 mouse assessed as inhibition of phenylbenzoquinone-induced writhing administered after 30 mins prior challenge; assay type: functional
Procedure, shortened: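 Male Albino Swiss (CD-1) mice, 6-8 per dose. Compound given ip in 0.5% methylcellulose. 30 min later, 0.25 ml of 0.02% phenylbenzoquinone injected. After 5 min, writhes counted over 10 min. % effect = (vehicle mean − drug mean)/vehicle mean × 100. ED50 derived; Student's t-test.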

| Compound | Activity (Mus musculus [1]) | Activity (Mus musculus [2]) | Activity (Mus musculus [3]) | Activity (Mus musculus [4]) | Activity (Mus musculus [5]) | Activity (Mus musculus [6]) [%] | Activity (Mus musculus [7]) | Activity (Mus musculus [8]) | Activity (Mus musculus [9]) | Activity (Mus musculus [10]) | Activity (Mus musculus [11]) [%] | ED50 (Mus musculus [12]) [mg/kg] | Activity (Mus musculus [13]) | Activity (Mus musculus [14]) | Activity (Mus musculus [15]) | Activity (Mus musculus [16]) | ED50 (Mus musculus [17]) [mg/kg] |
| --- | --- | --- | --- | --- | --- | --- | --- | --- | --- | --- | --- | --- | --- | --- | --- | --- | --- |
| COc1ccccc1N1CCN(C2CCOC2=O)CC1 (racemic) | Non-toxic | inactive | Non-toxic | Active | Non-toxic | 97 | Toxic | inactive | inactive | Non-toxic | 152 | 0.7 | inactive | inactive | Non-toxic | inactive | 0.3 |
| Cc1cccc(C)c1NC(=O)C1CCCCN1C (configuration not stated) [MEPIVACAINE] | – | – | – | – | – | 95 | – | – | – | – | 117 | – | – | – | – | – | – |
| CC1CC(N2CCN(c3ccccc3)CC2)C(=O)O1 (mixture of isomers) | Non-toxic | inactive | Non-toxic | Active | Non-toxic | – | Toxic | inactive | inactive | Non-toxic | – | – | inactive | inactive | Non-toxic | inactive | – |
| C/C(NCc1ccccc1)=C1\CCOC1=O | Non-toxic | inactive | Non-toxic | Active | Non-toxic | – | Non-toxic | inactive | inactive | Non-toxic | – | – | inactive | inactive | Non-toxic | inactive | – |
| COc1ccc(N2CCN(C3CCOC3=O)CC2)cc1 (racemic) | Non-toxic | – | – | inactive | Non-toxic | -3 | Non-toxic | inactive | – | – | 49 | 32.5 | inactive | inactive | Non-toxic | inactive | 9.6 |
| CC1CC(NCc2ccccc2)C(=O)O1.Cl (mixture of isomers) | Non-toxic | – | – | inactive | Non-toxic | – | Non-toxic | inactive | – | – | – | – | inactive | inactive | Non-toxic | inactive | – |
| O=C1OCCC1N1C(=O)c2ccccc2C1=O (racemic) | Toxic | – | – | inactive | Non-toxic | – | Toxic | inactive | – | – | – | 33.9 | inactive | inactive | Non-toxic | inactive | 4.5 |
| Cl.O=C1OCCC1NCc1ccccc1 (racemic) | Non-toxic | – | – | inactive | Non-toxic | 1 | Non-toxic | inactive | – | – | 64 | 4.3 | inactive | inactive | Non-toxic | inactive | 2.4 |
| CC(=O)Oc1ccccc1C(=O)O [ASPIRIN] | – | – | – | – | – | – | – | – | – | – | – | – | – | – | – | – | 39.2 |
| COc1cc2c(cc1OC)CN(C1CCOC1=O)CC2 (racemic) | Non-toxic | – | – | inactive | Non-toxic | – | Non-toxic | inactive | – | – | – | 39.8 | inactive | inactive | Non-toxic | inactive | 6.1 |
| Cc1cccc(C)c1NC1CCOC1=O (configuration not stated) | Non-toxic | – | – | inactive | Non-toxic | – | Non-toxic | inactive | – | – | – | – | inactive | inactive | Non-toxic | inactive | – |
| O=C1CC(N2CCN(c3ccccc3)CC2)CO1 (racemic) | Toxic | – | – | inactive | Non-toxic | – | Toxic | inactive | – | – | – | – | inactive | inactive | Non-toxic | inactive | – |
| O=C1OCCC1NCc1ccccc1C(F)(F)F (racemic) | Non-toxic | – | – | inactive | Non-toxic | – | Non-toxic | inactive | – | – | – | – | inactive | inactive | Non-toxic | inactive | – |
| CCN(CC)CC(=O)Nc1c(C)cccc1C [LIDOCAINE] | – | – | – | – | – | 132 | – | – | – | – | 173 | – | – | – | – | – | – |
| COc1ccc(CCN/C(C)=C2/CCOC2=O)cc1OC | Non-toxic | inactive | Non-toxic | Active | Non-toxic | – | Non-toxic | inactive | inactive | Non-toxic | – | – | inactive | inactive | Non-toxic | inactive | – |
| Cl.O=C1OCCC1N1CCOCC1 (racemic) | Non-toxic | – | – | inactive | Non-toxic | – | Toxic | inactive | – | – | – | 9.9 | inactive | inactive | Non-toxic | inactive | 5.4 |
| COc1cccc(N2CCN(C3CCOC3=O)CC2)c1 (racemic) | Non-toxic | – | – | Active | Non-toxic | 6 | Non-toxic | inactive | – | – | 75 | 3.2 | inactive | inactive | Non-toxic | inactive | 3 |
| CN1CC[C@]23c4c5ccc(O)c4O[C@H]2[C@@H](O)C=C[C@H]3[C@H]1C5 [MORPHINE] | – | – | – | – | – | – | – | – | – | – | – | 3.4 | – | – | – | – | 2.4 |
| COc1ccc(CNC2CCOC2=O)cc1.Cl (racemic) | Non-toxic | – | – | inactive | Non-toxic | – | Non-toxic | inactive | – | – | – | – | inactive | inactive | Non-toxic | inactive | – |
| O=C1OCCC1N1CCN(c2ccc(F)cc2)CC1 (racemic) | Toxic | – | – | inactive | Toxic | – | Toxic | inactive | – | – | – | – | inactive | inactive | Toxic | inactive | – |
| O=C1OCCC1N1CCC(Cc2ccccc2)CC1 (racemic) | Non-toxic | inactive | Non-toxic | Active | Toxic | – | Toxic | inactive | inactive | Non-toxic | – | – | inactive | inactive | Non-toxic | inactive | – |
